Assay outcomes as filed in PubChem.
proCasp3 act – activates human procaspase-3 | P42574 | 330,000 compounds, 0.11% hits | activation, % at 8.5 µM | recombinant procaspase-3 D3A, Ac-DEVD-pNA absorbance 405 nm;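 active means activation above the mean of all tested compounds plus 3 SD, cut at about 21% in these data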
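assay system = Procaspase-3 D3A mutant | signal = absorbance at 405 nm, 0 and 120 min | times = 1 h preincubation plus 2 h reaction at 25 °C | repeats = single replicate | read-out = % activation between DMSO and enzyme-spiked controls | medium = Zinc-free HEPES saline buffer with Triton X-100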
procasp7 counter – activates human procaspase-7, counter-screen for procaspase-3 activators | activation, % at 8.5 µM | 330,000 compounds, 0.093% hits | AID 463210 | recombinant procaspase-7, Ac-DEVD-pNA absorbance 405 nm; D23A/D198A/D206A triple mutant, cannot self-cleave; scale: DMSO 0, 5 µM enzyme 100;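 active means percent activation above the screen-wide mean plus 3 SD, cut at about 25% in these data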
Target sequence (P55210 whole entry D23A/D198A/D206A): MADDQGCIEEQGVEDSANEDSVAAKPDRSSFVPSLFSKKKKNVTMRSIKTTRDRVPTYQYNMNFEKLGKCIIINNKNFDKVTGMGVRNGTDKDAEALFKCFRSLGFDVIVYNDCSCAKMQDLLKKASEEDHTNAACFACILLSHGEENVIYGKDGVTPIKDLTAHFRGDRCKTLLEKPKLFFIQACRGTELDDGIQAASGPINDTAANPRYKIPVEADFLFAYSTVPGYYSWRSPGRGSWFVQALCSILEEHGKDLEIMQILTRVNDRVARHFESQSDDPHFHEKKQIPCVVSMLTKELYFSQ
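Assay system: Uncleavable procaspase-7 mutant enzyme / Input: 2 µM procaspase-7 mutant as dispensed / Dosing: single nominal 8.5 µM compound dose, 0.8% DMSO final / Timing: 1 h enzyme–compound preincubation and 2 h substrate reaction, both 25 °C / Detection: p-Nitroaniline absorbance at 405 nm, read at 0 and 120 min / Replication: singlicate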
KLK7 zymogen act – proKLK7 (human) activation, primary screen. P49862. purified proKLK7, EDANS-DABCYL substrate fluorescence; 100% is mature enzyme control, 0% vehicle. activation, % at 7 µM. 370,000 compounds, 0.9% hits;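 active means activation above the mean of all tested compounds plus 3 SD, computed per campaign excluding outliers beyond control limits, cut at about 13% in these data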
Target sequence (P49862 whole entry, looked up): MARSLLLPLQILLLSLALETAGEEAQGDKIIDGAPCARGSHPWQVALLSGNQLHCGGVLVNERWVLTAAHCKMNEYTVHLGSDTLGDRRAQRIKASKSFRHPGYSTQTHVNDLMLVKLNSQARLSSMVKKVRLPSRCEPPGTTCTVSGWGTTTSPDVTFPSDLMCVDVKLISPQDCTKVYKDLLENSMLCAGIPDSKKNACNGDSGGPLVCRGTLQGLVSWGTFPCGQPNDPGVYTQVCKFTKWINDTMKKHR
Neddylation inh – inhibitors of human cullin neddylation. 360,000 compounds, 0.58% hits. calls only at 25 µM. TR-FRET cullin neddylation, biochemical. P61081+Q13564; in the data active means inhibition above about 36%
proKLK7 act conf – proKLK7 activation, confirmation; shares compounds with KLK7 zymogen act; purified proKLK7, EDANS-DABCYL substrate fluorescence; scaled: vehicle 0, mature enzyme 100; 3,200 compounds, 68% hits; AID 686949; activation, % at 7 µM;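 active means activation, as change over the incubation, above the mean of all tested compounds plus 3 SD, cut at about 13% in these data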
EDANS-DABCYL int – fluorescence interference counter-screen for KLK7 activators. 3,200 compounds, 80% hits. shares compounds with KLK7 zymogen act. activation, % at 7 µM. EDANS-DABCYL substrate fluorescence interference, no enzyme, 4 h; solvent 0%, active enzyme control 100%;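 active means activation above the all-compound mean plus 3 SD, ignoring values outside control-based bounds, cut at about 4.8% in these data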;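 further: value is the 4 h activation minus the activation read at time zero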
Hits are given with their value; i = inactive; nt = not tested or not shown. Hits are enriched below; roughly 1.6% of the tested compounds scored in any of these assays.

SMILES | proCasp3 act | procasp7 counter | KLK7 zymogen act | Neddylation inh | proKLK7 act conf | EDANS-DABCYL int
CC(c1ccccc1)C1CC(=O)N(Cc2ccco2)C1=O (stereo not given) | i | i | 119 | i | i | i
COCCCNC(=O)CC1C[C@H](C(=O)N2CCOCC2)[C@@]2(C)c3[nH]c4ccccc4c3CCN2C1=O (stereo not given in full) | i | i | i | i | nt | nt
CCOc1cc2c(C#N)c(N3CCOCC3)nc(N)c2c(N)n1 | i | i | 16 | i | 69 | 66
Cc1cccc(OC(=O)Nc2ccc(C(=O)O)c(O)c2)c1 | nt | nt | i | i | nt | nt
COC(=O)c1cc(NC(=O)c2cccc(F)c2)cc(C(=O)OC)c1 | i | i | i | i | nt | nt
CC1=N/C(=C/c2cccnc2)C(=O)O1 | i | i | i | i | nt | nt
COc1ccc(OC)c(/C=N/NC(=O)c2cc3c(OC)cc(OC)cc3[nH]2)c1 | i | i | i | i | nt | nt
CCN1CCN(c2cc(C)c3cc(NC(=S)N4CCN(c5ccccc5)CC4)ccc3n2)CC1 | i | i | i | i | nt | nt
CC(C)Cn1c(N)c(C(=O)NCC2CCCO2)c2nc3ccccc3nc21 (stereo not given) | i | i | i | nt | nt | nt
Cc1cc(C)c2c(n1)nn1c(NCCOCCO)cc(C)nc21 | i | i | 61 | nt | 78 | 80
CCN1CCN(c2nc(-c3ccccc3)c3ccccc3n2)CC1 | i | i | 28 | nt | i | i
Cc1cc(=O)oc2c3c(cc(OCC(=O)NCC4CCC(C(=O)O)CC4)c12)OC(C)(C)CC3 (stereo not given) | i | i | 40 | nt | 76 | 77
CC1=C(C(=O)OC2CCCCC2)C(c2ccc(N(C)C)cc2)NC(=O)N1 (stereo not given) | i | i | i | i | nt | nt
Cc1ccc(C2C3=C(CC(C)(C)CC3=O)Nc3onc(C)c32)cc1 (stereo not given) | i | i | 15 | nt | i | i
CC1CC(=O)Nc2ccccc2N1C(=O)Cn1cnc2ccccc2c1=O (stereo not given) | i | i | i | i | nt | nt
COc1ccc(NC(=O)c2cc3c(=O)n4ccccc4nc3n2C)c(OC)c1 | i | i | i | i | nt | nt
CC[C@H](C)/C=C(C)/C=C/C1=CC2=CC(=O)[C@]3(C)OC(=O)[C@@H](C(C)=O)[C@@H]3C2=CO1 | i | i | 18.7 | nt | i | 8.1
CC[C@]12c3[nH]c4cc(-c5ccco5)ccc4c3CCN1C(=O)[C@@H](CC(=O)NCCc1ccccn1)C[C@@H]2C(=O)N1CCN(C(=O)C2CC2)CC1 | i | i | 137 | nt | 104 | 124
COc1cc2c(cc1OC)CN(c1ccc3ccccc3n1)CC2 | i | i | 41.6 | i | 70.1 | 79.9
CN1c2ccccc2Oc2nnc(Cl)cc21 | i | i | 13 | nt | 28 | 34
N#Cc1c(N)nc2c(c1N)CC(CCl)O2 (stereo not given) | i | i | i | i | nt | nt
COc1ccc(N2CCN(C(=O)CSc3nnc(C4CC4)n3C3CC3)CC2)cc1 | nt | nt | i | i | nt | nt
O=C(COC(=O)c1ccccc1NCCO)NNC(=O)c1cccs1 | i | i | 38 | nt | 35 | 37
C/C(=N\NS(=O)(=O)c1ccc([N+](=O)[O-])cc1)c1c[nH]c2ccccc12 | i | i | i | i | nt | nt
CCc1cc(=O)oc2c(C)c(OCC(=O)N3CCC[C@@H]3C(=O)O)ccc12 | i | i | i | nt | nt | nt
SMILES | proCasp3 act | procasp7 counter | KLK7 zymogen act | Neddylation inh | proKLK7 act conf | EDANS-DABCYL int
C/C(=N\NC(=O)CNc1ccccc1)c1ccccc1 | i | i | i | i | nt | nt
O=C(NN=C/C=C/c1ccco1)c1cc(-c2ccc(Cl)cc2)n[nH]1 | nt | nt | i | nt | nt | nt
COc1cccc(-c2ccc(NC(=O)C3CCCN(Cc4cccc(C)n4)C3)cc2)c1 (stereo not given) | nt | nt | i | i | nt | nt
CC1(C(=O)NS(=O)(=O)C2CC2)CCCN(C(=O)Cc2ccc(F)cc2)C1 (stereo not given) | nt | nt | i | i | nt | nt
N/C(=N\O)c1ccc(Cl)cc1Cl | i | i | i | i | nt | nt
Cc1ccc(S(=O)(=O)NC(CC(=O)O)c2cccs2)cc1 (stereo not given) | i | i | i | i | nt | nt
N#Cc1c(N)n(CCOC(=O)c2cccc([N+](=O)[O-])c2)c2nc3ccccc3nc12 | i | i | 83 | i | 91 | 88
COc1ccc(-c2c(NC(=O)C(C)C)n(C)c3ccccc3c2=O)cc1 | i | i | 16 | nt | 18 | 20
O=c1c(-c2ccccc2Cl)coc2c(CN3CCCCC3)c(O)ccc12 | i | i | 60 | nt | 74 | 74
CCCn1nc(C(=O)Oc2ccc3c(C)cc(=O)oc3c2)c2ccccc2c1=O | i | i | 54 | nt | 68 | 72
O=C(COC(=O)c1cc2ccccc2cc1O)Nc1ccccc1F | i | i | 14.2 | i | 14.9 | 12.9
CCN1CCN(c2cc(C)c3cc(NC(=S)N4CCN(c5ccccc5F)CC4)ccc3n2)CC1 | i | i | 14 | i | i | i
C=C(C)Cn1c2ccc(NC(=O)CCOCC)cc2c(=O)n1C | nt | nt | 24.2 | nt | 19.1 | 21.6
COc1ccc(-c2cc(C(=O)N3CCCCCC3)c3ccccc3n2)cc1OC | nt | nt | i | nt | nt | nt
CC(=O)N1CCN(Cc2cc(=O)oc3ccc4ccccc4c23)CC1 | nt | nt | i | i | nt | nt
OCc1ccccc1-c1cnc2cccnn12 | nt | nt | 82.0 | nt | 66.5 | 78.6
O=C(COC(=O)c1ccccc1SCC(=O)NC1CCS(=O)(=O)C1)NC1CCS(=O)(=O)C1 (stereo not given) | i | i | 14 | i | 19 | 19
COC(=O)C1=C(C)N(Cc2ccccc2C(F)(F)F)C(=NCc2ccccc2C(F)(F)F)NC1c1cccc(C(F)(F)F)c1 (stereo not given) | nt | nt | i | nt | nt | nt
COc1cccc(-c2nc3ccccc3s2)c1O | i | i | 25 | i | i | i
N=c1oc2ccc3ccccc3c2cc1-c1nnc2n1CCCCC2 | i | i | 63 | nt | 72 | 72
COc1ccc2nc(C(F)(F)C(F)(F)F)c(C#N)c(N)c2c1 | i | i | 50 | i | i | i
COc1ccc(-c2cc(C(F)(F)F)nc(SCC(=O)N(C)Cc3cn(C)nc3C)n2)cc1OC | i | i | 32 | nt | i | i
CCCCC[n+]1cccc2c3ccccc3ccc21 | i | i | 26 | nt | 16 | 17
COc1ccc(OC)c(NC(=O)C(C)OC(=O)c2cc3ccccc3[nH]2)c1 (stereo not given) | nt | nt | i | i | nt | nt
O=C(O)c1cc2c(ccc3ccccc32)oc1=O | i | i | 34 | nt | 41 | 42
Cc1cccc(NC(=O)Cn2cc(C(=O)C3CC3)c3ccccc32)c1C | i | i | i | i | nt | nt
CCc1cc(=O)oc2c3c(cc(OCC(=O)NCc4ccco4)c12)OC(C)(C)CC3 | i | i | nt | nt | nt | nt
Cc1ccc(-c2csc3nc4ccc(C(=O)NCCO)cc4c(=O)n23)cc1 | i | i | 15.8 | nt | i | i
C#CCOc1ccc(C2C3=C(CC(C)(C)CC3=O)N(CC(=O)O)C3=C2C(=O)CC(C)(C)C3)cc1 | i | i | 30.4 | nt | 68.1 | 79.7
